Measured values of several laboratories.
Each line is one published result; the experiments were not run side by side.
Target: Serine/threonine-protein kinase Nek11 (NEK11, Homo sapiens, UniProt Q8NG66)
Residues used in one study (Q8NG66 1-645): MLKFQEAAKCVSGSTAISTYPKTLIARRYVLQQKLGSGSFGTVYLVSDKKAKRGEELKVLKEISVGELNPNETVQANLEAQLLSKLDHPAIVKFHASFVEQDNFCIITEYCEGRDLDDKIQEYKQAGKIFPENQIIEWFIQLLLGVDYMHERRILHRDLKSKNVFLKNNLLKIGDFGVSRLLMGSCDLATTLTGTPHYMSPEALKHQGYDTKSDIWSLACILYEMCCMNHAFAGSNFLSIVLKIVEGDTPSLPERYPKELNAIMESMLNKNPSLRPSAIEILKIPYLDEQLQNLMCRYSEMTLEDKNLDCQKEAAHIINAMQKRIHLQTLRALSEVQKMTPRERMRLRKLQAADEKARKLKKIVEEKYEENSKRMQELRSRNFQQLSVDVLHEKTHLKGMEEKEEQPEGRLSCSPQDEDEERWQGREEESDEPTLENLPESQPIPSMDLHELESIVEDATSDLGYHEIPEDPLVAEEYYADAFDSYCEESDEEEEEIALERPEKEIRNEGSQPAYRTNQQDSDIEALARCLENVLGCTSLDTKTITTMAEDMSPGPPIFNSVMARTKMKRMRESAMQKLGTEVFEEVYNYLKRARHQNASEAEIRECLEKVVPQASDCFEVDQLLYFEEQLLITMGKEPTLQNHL

SMILES | effect on | action | technique | tested at | quantity | result
Oc1cccc(-c2nc(N3CCOCC3)c3oc4ncccc4c3n2)c1 | cell-free assay | – | – | 0.5 µM | remaining signal | 109%
CC(C)(C)c1nc2c(s1)c1nc(N)ncc1c1ccc(NS(=O)(=O)c3c(F)cccc3F)c(F)c12 | enzyme activity | inhibitor | radiometric | 1 µM | remaining activity | 60%
C[C@H](c1ccc(F)cc1)N(Cc1cccc(C(=O)O)c1)C(=O)c1cnc2ccccc2c1 | cell-free assay | – | competition with immobilised ligand | 1 µM | remaining binding | 82%
Cc1ccc(Nc2nccc(N(C)c3ccc4c(C)n(C)nc4c3)n2)cc1S(N)(=O)=O | enzyme activity | inhibitor | – | 10 µM | inhibition | 23%
Cc1c(NC(=O)c2cc(C(N)=O)nc3cc(F)ccc23)c(C(F)(F)F)nn1Cc1ccc(C#N)cc1 | cell-free assay | – | competition with immobilised ligand | 1 µM | remaining binding | 100%
C#Cc1cccc(Nc2ncnc3cc(OCCOC)c(OCCOC)cc23)c1 | cell-free assay | – | – | 0.5 µM | remaining signal | 114%
Cc1cnc(NC2CCOCC2)nc1-n1cnc(C(=O)NC(CN)c2cc(F)cc(Cl)c2)c1 (centres unmarked) | enzyme activity | inhibitor | radiometric | 1 µM | remaining activity | 81%
CN1CC(Oc2cnc(C#N)cc2-c2ccn3nc(NC(=O)C4CC4)cc3c2)C1 | enzyme activity | inhibitor | – | 1 µM | inhibition | 11%
CCN(CC)c1ccc(C2=NNC(=O)CC2C)cc1[N+](=O)[O-] (centres unmarked) | enzyme activity | inhibitor | – | 10 µM | remaining activity | 114%
CC(C)(O)[C@H]1CC[C@H](Nc2ccc3ncc(-c4cccc(C(F)(F)F)c4)n3n2)CC1 | enzyme activity | inhibitor | – | 1 µM | remaining activity | 120%
COc1cc(-c2cn(C3CCc4c(F)cccc4N(CC(F)(F)F)C3=O)nn2)ccc1-n1cnc(C)c1 (centres unmarked) | cell-free assay | – | competition with immobilised ligand | 1 µM | remaining binding | 100%
CNC(=O)c1cc(Oc2ccc(NC(=O)Nc3ccc(Cl)c(C(F)(F)F)c3)cc2)ccn1 | enzyme activity | inhibitor | – | 0.3 µM | inhibition | 5%
C[C@H](c1cccc(C#N)c1)n1cc(Cl)cc(C(N)=O)c1=N | cell-free assay | – | competition with immobilised ligand | 1 µM | remaining binding | 100%
O=C1Nc2ccc(Cl)cc2C1=Cc1cc(Cl)c(O)c(Cl)c1 | cell-free assay | – | – | 0.5 µM | remaining signal | 104%
CCC(=O)N[C@H]1CC[C@@H](C(=O)N(C)c2ccc(-c3nc4ccccc4o3)cc2)C1 | cell-free assay | – | competition with immobilised ligand | 1 µM | remaining binding | 86%
Cc1ccc(NC(=O)c2ccc(C)c(C(F)(F)F)c2)cc1C#Cc1nn(C2CCC(O)CC2)c2ncnc(N)c12 (centres unmarked) | cell-free assay | – | – | 10 µM | remaining signal | 50%
O=C(Nc1cnn(-c2csc(C(=O)NC3COC3)c2)c1)Nc1c(F)cccc1Cl | enzyme activity | inhibitor | – | 5 µM | remaining activity | 89.5%
C[C@@H]1CCN(C(=O)CC#N)C[C@@H]1N(C)c1ncnc2[nH]ccc12 | cell-free assay | inhibitor | – | 0.5 µM | remaining signal | 91.7%
CCN(CC)CCNC(=O)c1c(C)[nH]c(/C=C2\C(=O)Nc3ccc(F)cc32)c1C | enzyme activity | inhibitor | – | 0.3 µM | inhibition | 16%
CC(=O)N1CCC(c2ccc(C(=O)NC(=N)N)cc2C(F)(F)F)CC1 | cell-free assay | – | competition with immobilised ligand | 1 µM | remaining binding | 100%
